Measurements reported in ChEMBL document CHEMBL4725371, “A Novel Redox Modulator Induces a GPX4-Mediated Cell Death That Is Dependent on Iron and Reactive Oxygen Species” (J Med Chem, 2020).
Active and inactive are the calls of the source.

Experiments:
MIA PaCa-2 [1] = assay: Down regulation of LRPPRC gene expression in human MIA PaCa-2 cells at 3 times IC50 measured after 4 hrs by Trizol reagent based Bru labelling based gene sequence analysis; type: functional, cell-based
Outline: (§1)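 Bru-seq: 2 × 10⁶ cells were seeded in duplicate and treated at 3 × IC50 for 4 h. Bromouridine (2 mM final) was added for the last 30 min at 37 °C. Total RNA was extracted in TRIzol. BrU-labelled RNA was captured with anti-BrdU magnetic beads, made into cDNA libraries and deep-sequenced.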

MIA PaCa-2 [2] = assay: Induction of reactive oxygen species in human MIA PaCa-2 cells assessed as reduction in GSH to GSSG ratio at 1.5 to 6 uM measured after 2 to 4 hrs by GSH/GSSG-glo assay; type: functional, cell-based; conditions: dose microM 1.5-6, time hrs 2-4
Outline: (§2)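 GSH/GSSG-Glo luminescent assay: 15,000–20,000 MIA PaCa-2 cells per well, attached overnight, treated 2 h and 4 h. Cells were lysed with total or oxidized glutathione reagent, then luciferin generation (30 min, room temperature) and detection reagents added. Luminescence was read after 15 min. Ratio was computed from net RLU as (total − GSSG)/(GSSG/2).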

MIA PaCa-2 [3] = assay: Induction of DNA damage in human MIA PaCa-2 cells assessed as increase in H2AX phosphorylation at 1 to 1.5 uM measured after 4 hrs by Western blot analysis; type: functional, cell-based; conditions: dose microM 1-1.5, time 4.0 hrs
Outline: (§3)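 Cells were treated 4 h at the stated concentrations and lysed in RIPA with protease and phosphatase inhibitors. 25 μg protein was resolved on 10% SDS gels, transferred to PVDF and probed for STAT3, pSTAT3, pH2AX and GAPDH. Detection used fluorescent secondary antibodies, with normalisation to loading control.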

MIA PaCa-2 [4] = assay: Down regulation of LRPPRC expression in human MIA PaCa-2 cells at 3 times IC50 measured after 4 hrs in presence of NAC by proteomics analysis; type: functional, cell-based
MIA PaCa-2 [5] = assay: Down regulation of PNPT1 expression in human MIA PaCa-2 cells at 3 times IC50 measured after 4 hrs in presence of NQO1 inhibitor dicoumarol by proteomics analysis; type: functional, cell-based
[6] = target: Signal transducer and activator of transcription 3 (Homo sapiens) (UniProt P40763); assay: Inhibition of STAT3 phosphorylation in human PANC-1 cells at 1.2 to 1.8 uM measured after 4 hrs by Western blot analysis; type: cell-based; conditions: dose microM 1.2-1.8, time 4.0 hrs; outline: as §3
Signal transducer and activator of transcription 3 (Homo sapiens), sequence (P40763 whole entry): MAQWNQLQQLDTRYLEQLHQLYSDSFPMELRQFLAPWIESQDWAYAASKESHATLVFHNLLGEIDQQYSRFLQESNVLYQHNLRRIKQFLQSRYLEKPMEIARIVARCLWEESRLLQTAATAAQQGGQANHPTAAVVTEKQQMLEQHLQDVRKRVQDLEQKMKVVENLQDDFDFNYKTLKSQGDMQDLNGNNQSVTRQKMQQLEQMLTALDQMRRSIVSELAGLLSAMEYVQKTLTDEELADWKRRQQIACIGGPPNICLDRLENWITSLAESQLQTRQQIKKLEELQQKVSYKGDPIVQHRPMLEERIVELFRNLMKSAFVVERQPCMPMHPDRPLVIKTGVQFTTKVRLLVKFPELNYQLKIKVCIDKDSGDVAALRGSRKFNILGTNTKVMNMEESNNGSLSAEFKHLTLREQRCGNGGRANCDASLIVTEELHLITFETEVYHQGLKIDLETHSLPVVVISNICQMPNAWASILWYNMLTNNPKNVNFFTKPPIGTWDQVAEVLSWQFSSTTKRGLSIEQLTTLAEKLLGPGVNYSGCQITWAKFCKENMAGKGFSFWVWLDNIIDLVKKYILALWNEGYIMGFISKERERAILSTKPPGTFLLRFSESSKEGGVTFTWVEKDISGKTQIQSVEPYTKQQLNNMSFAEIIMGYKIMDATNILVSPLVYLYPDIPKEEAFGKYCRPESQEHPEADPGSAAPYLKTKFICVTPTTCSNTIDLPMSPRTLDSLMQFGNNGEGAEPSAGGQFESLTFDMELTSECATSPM

MIA PaCa-2 [7] = assay: Effect on glutathione level in human MIA PaCa-2 cells at 1.5 to 6 uM measured after 2 to 4 hrs by GSH/GSSG-glo assay; type: functional, cell-based; conditions: dose microM 1.5-6, time hrs 2-4; outline: as §2
MIA PaCa-2 [8] = assay: Down regulation of LRPPRC expression in human MIA PaCa-2 cells at 1.2 uM measured after 24 hrs by proteomics analysis; type: functional, cell-based
Outline: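 MIA PaCa-2 cells were treated with 1.2 μM compound or DMSO for 24 h and lysed in RIPA buffer. 75 μg protein per sample was run in duplicate by TMT10plex-labelled proteomics. Abundance ratio was taken as treatment over control. Changes of at least 1.5-fold at FDR < 0.05 were scored.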

PANC-1 = assay: Induction of DNA damage in human PANC-1 cells assessed as increase in H2AX phosphorylation at 1.2 to 1.8 uM measured after 4 hrs by Western blot analysis; type: functional, cell-based; conditions: dose microM 1.2-1.8, time 4.0 hrs; outline: as §3
MIA PaCa-2 [9] = assay: Inhibition of colony formation in human MIA PaCa-2 cells at 0.4 to 0.8 uM measured after 7 to 9 days in presence of ferroptosis inhibitor ferrostatin-1 by crystal violet staining based assay; type: functional, cell-based; conditions: dose microM 0.4-0.8, time day 7-9
Outline: (§4)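 Cells seeded overnight in 96-well plates at 300 cells/well (MIA PaCa-2) or 600 cells/well (BxPC-3), in RPMI 1640 with 10% FBS. Inhibitor added 1 h before compound, then continuous exposure for 7–9 days until control wells were 80–90% confluent. Stained with 0.05% crystal violet for 30 min, imaged after overnight drying and quantified.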

MIA PaCa-2 [10] = assay: Down regulation of PNPT1 gene expression in human MIA PaCa-2 cells at 3 times IC50 measured after 4 hrs by Trizol reagent based Bru labelling based gene sequence analysis; type: functional, cell-based; outline: as §1
MIA PaCa-2 [11] = assay: Down regulation of PNPT1 expression in human MIA PaCa-2 cells at 3 times IC50 measured after 4 hrs by proteomics analysis; type: functional, cell-based
MIA PaCa-2 [12] = assay: Down regulation of PNPT1 expression in human MIA PaCa-2 cells at 3 times IC50 measured after 4 hrs in presence of NAC by proteomics analysis; type: functional, cell-based
MIA PaCa-2 [13] = assay: Induction of reactive oxygen species in human MIA PaCa-2 cells at 5 to 10 uM measured up to 4 hrs by CM-H2DCFDA dye based fluorescence assay; type: functional, cell-based; conditions: dose microM 5-10, time hrs <=4, TDE = time-dependent effect
Outline: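 1.8 × 10⁴ cells per well were attached overnight, then loaded with 10 μM CM-H2DCFDA in HBSS for 40 min at 37 °C and washed. Compounds were added in HBSS. Fluorescence was read at Ex 483 / Em 530 nm. TBHP was the positive control. NAC at 3 mM was used where stated.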

MIA PaCa-2 [14] = assay: Inhibition of colony formation in human MIA PaCa-2 cells at 0.5 to 2 uM measured after 7 to 9 days in presence of N-acetylcysteine by crystal violet staining based assay; type: functional, cell-based; conditions: dose microM 0.5-2, time day 7-9; outline: as §4
MIA PaCa-2 [15] = assay: Synergistic inhibition of colony formation in human MIA PaCa-2 cells at 0.25 to 0.5 uM measured after 24 hrs in presence of napabucasin by crystal violet staining based assay; type: functional, cell-based; conditions: dose microM 0.25-0.5, time 24.0 hrs
Outline: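 Colony formation in 96-well plates seeded at 300 (MIA PaCa-2) or 600 (PANC-1) cells/well. Napabucasin, As2O3 or olaparib added 1 h before test compound; drugs on cells 24 h. Plates kept until controls were 80–90% confluent (7–9 days), then stained with 0.05% crystal violet and quantified. Synergy scored by HSA and Bliss models.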

CN1CCN(c2ccc(NC3=CC(=O)c4ncncc4C3=O)cc2)CC1
inactive: Activity (MIA PaCa-2 [5]) | Activity (MIA PaCa-2 [7]) | inhibition (MIA PaCa-2 [14])
active: Activity (MIA PaCa-2 [1]) | Activity (MIA PaCa-2 [2]) | Activity (MIA PaCa-2 [3]) | Activity (MIA PaCa-2 [4]) | inhibition [6] | Activity (MIA PaCa-2 [8]) | Activity (PANC-1) | inhibition (MIA PaCa-2 [9]) | Activity (MIA PaCa-2 [10]) | Activity (MIA PaCa-2 [11]) | Activity (MIA PaCa-2 [12]) | Activity (MIA PaCa-2 [13]) Tde | inhibition (MIA PaCa-2 [15])
